Assay results taken from ChEMBL document CHEMBL1759861, “Synthesis of 9-substituted derivatives of berberine as anti-HIV agents” (Eur J Med Chem, 2011).

Legend:
[1] = tested on: Human immunodeficiency virus 1; experiment: Antiviral activity against 0.05 MOI Human immunodeficiency virus 1 NL4.3 infected in human CEM cells expressing green fluorescent protein assessed as p24 antigen production at 1.03 uM measured 7 days post infection by ELISA; type: functional; conditions: Human immunodeficiency virus 1, NL4.3, CCRF-CEM, 168 h
In short: (§1)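 CD4+ T-cell line CEM-GFP infected with HIV-1 NL4.3 at MOI 0.05, monitored by GFP under the microscope. Each sample tested at a single concentration, its highest noncytotoxic concentration, for up to 7 days post infection. Day-7 culture supernatant assayed for virus by p24 antigen capture ELISA; % inhibition of replication reported. AZT positive control.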

[2] = tested on: Human immunodeficiency virus 1; experiment: Antiviral activity against 0.05 MOI Human immunodeficiency virus 1 NL4.3 infected in human CEM cells expressing green fluorescent protein assessed as p24 antigen production at 5 uM measured 7 days post infection by ELISA; type: functional; conditions: Human immunodeficiency virus 1, NL4.3, CCRF-CEM, 168 h; in short: as §1
[3] = tested on: Human immunodeficiency virus 1; experiment: Antiviral activity against 0.05 MOI Human immunodeficiency virus 1 NL4.3 infected in human CEM cells expressing green fluorescent protein assessed as p24 antigen production measured 7 days post infection by ELISA; type: functional, organism-based; conditions: Human immunodeficiency virus 1, NL4.3, CCRF-CEM, 168 h
In short: (§2)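 CEM-GFP cells infected with HIV-1 NL4.3 (MOI 0.05) and cultured with samples over a concentration range up to 7 days post infection. p24 antigen capture ELISA on day-7 supernatant. EC50 is the concentration giving 50% inhibition of infected cells. Therapeutic index is CC50 in uninfected cells (MTT, 48 h) divided by EC50.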

[4] = tested on: Human immunodeficiency virus 1; experiment: Antiviral activity against 0.05 MOI Human immunodeficiency virus 1 NL4.3 infected in human CEM cells expressing green fluorescent protein assessed as p24 antigen production at 5.30 uM measured 7 days post infection by ELISA; type: functional; conditions: Human immunodeficiency virus 1, NL4.3, CCRF-CEM, 168 h; in short: as §1
[5] = tested on: Human immunodeficiency virus 1; experiment: Antiviral activity against 0.05 MOI Human immunodeficiency virus 1 NL4.3 infected in human CEM cells expressing green fluorescent protein assessed as p24 antigen production at 18.03 uM measured 7 days post infection by ELISA; type: functional; conditions: Human immunodeficiency virus 1, NL4.3, CCRF-CEM, 168 h; in short: as §1
[6] = tested on: Human immunodeficiency virus 1; experiment: Antiviral activity against 0.05 MOI Human immunodeficiency virus 1 NL4.3 infected in human CEM cells expressing green fluorescent protein assessed as p24 antigen production at 4.69 uM measured 7 days post infection by ELISA; type: functional; conditions: Human immunodeficiency virus 1, NL4.3, CCRF-CEM, 168 h; in short: as §1
[7] = tested on: Human immunodeficiency virus 1; experiment: Antiviral activity against 0.05 MOI Human immunodeficiency virus 1 NL4.3 infected in human CEM cells expressing green fluorescent protein assessed as p24 antigen production at 2.10 uM measured 7 days post infection by ELISA; type: functional; conditions: Human immunodeficiency virus 1, NL4.3, CCRF-CEM, 168 h; in short: as §1
[8] = tested on: Human immunodeficiency virus 1; experiment: Antiviral activity against 0.05 MOI Human immunodeficiency virus 1 NL4.3 infected in human CEM cells expressing green fluorescent protein assessed as p24 antigen production at 4.88 uM measured 7 days post infection by ELISA; type: functional; conditions: Human immunodeficiency virus 1, NL4.3, CCRF-CEM, 168 h; in short: as §1
[9] = tested on: Human immunodeficiency virus 1; experiment: Antiviral activity against 0.05 MOI Human immunodeficiency virus 1 NL4.3 infected in human CEM cells expressing green fluorescent protein assessed as p24 antigen production at 4.32 uM measured 7 days post infection by ELISA; type: functional; conditions: Human immunodeficiency virus 1, NL4.3, CCRF-CEM, 168 h; in short: as §1
[10] = biological target: Human immunodeficiency virus type 1 reverse transcriptase (Human immunodeficiency virus 1) (UniProt Q72547); experiment: Inhibition of Human immunodeficiency virus 1 NL4.3 reverse transcriptase activity at 20 ug/ml
[11] = Cytotoxicity against human CEM cells expressing green fluorescent protein after 48 hrs by MTT assay; type: cell-based, CCRF-CEM
In short: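 Uninfected CEM-GFP cells seeded at 2×10^4 cells/well with samples at several concentrations, untreated and vehicle-treated controls, 48 h. MTT reagent (5 mg/ml stock) added, formazan solubilised, absorbance read at 540 nm. CC50 is the concentration giving 50% cytotoxicity.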

[12] = Therapeutic index, ratio of CC50 for human CEM cells expressing green fluorescent protein to EC50 for Human immunodeficiency virus 1 NL4.3; type: cell-based, CCRF-CEM; conditions: read-out: TI; in short: as §2
[13] = tested on: Human immunodeficiency virus 1; experiment: Antiviral activity against 0.05 MOI Human immunodeficiency virus 1 NL4.3 infected in human CEM cells expressing green fluorescent protein assessed as p24 antigen production at 9.77 uM measured 7 days post infection by ELISA; type: functional; conditions: Human immunodeficiency virus 1, NL4.3, CCRF-CEM, 168 h; in short: as §1
[14] = tested on: Human immunodeficiency virus 1; experiment: Antiviral activity against 0.05 MOI Human immunodeficiency virus 1 NL4.3 infected in human CEM cells expressing green fluorescent protein assessed as p24 antigen production at 21.65 uM measured 7 days post infection by ELISA; type: functional; conditions: Human immunodeficiency virus 1, NL4.3, CCRF-CEM, 168 h; in short: as §1
[15] = tested on: Human immunodeficiency virus 1; experiment: Antiviral activity against 0.05 MOI Human immunodeficiency virus 1 NL4.3 infected in human CEM cells expressing green fluorescent protein assessed as p24 antigen production at 1.05 uM measured 7 days post infection by ELISA; type: functional; conditions: Human immunodeficiency virus 1, NL4.3, CCRF-CEM, 168 h; in short: as §1
[16] = tested on: Human immunodeficiency virus 1; experiment: Antiviral activity against 0.05 MOI Human immunodeficiency virus 1 NL4.3 infected in human CEM cells expressing green fluorescent protein assessed as p24 antigen production at 15.52 uM measured 7 days post infection by ELISA; type: functional; conditions: Human immunodeficiency virus 1, NL4.3, CCRF-CEM, 168 h; in short: as §1
[17] = tested on: Human immunodeficiency virus 1; experiment: Antiviral activity against 0.05 MOI Human immunodeficiency virus 1 NL4.3 infected in human CEM cells expressing green fluorescent protein assessed as p24 antigen production at 0.02 uM measured 7 days post infection by ELISA; type: functional; conditions: Human immunodeficiency virus 1, NL4.3, CCRF-CEM, 168 h; in short: as §1
[18] = tested on: Human immunodeficiency virus 1; experiment: Antiviral activity against 0.05 MOI Human immunodeficiency virus 1 NL4.3 infected in human CEM cells expressing green fluorescent protein assessed as p24 antigen production at 0.29 uM measured 7 days post infection by ELISA; type: functional; conditions: Human immunodeficiency virus 1, NL4.3, CCRF-CEM, 168 h; in short: as §1
[19] = tested on: Human immunodeficiency virus 1; experiment: Antiviral activity against 0.05 MOI Human immunodeficiency virus 1 NL4.3 infected in human CEM cells expressing green fluorescent protein assessed as p24 antigen production at 1.95 uM measured 7 days post infection by ELISA; type: functional; conditions: Human immunodeficiency virus 1, NL4.3, CCRF-CEM, 168 h; in short: as §1
[20] = tested on: Human immunodeficiency virus 1; experiment: Antiviral activity against 0.05 MOI Human immunodeficiency virus 1 NL4.3 infected in human CEM cells expressing green fluorescent protein assessed as p24 antigen production at 2.24 uM measured 7 days post infection by ELISA; type: functional; conditions: Human immunodeficiency virus 1, NL4.3, CCRF-CEM, 168 h; in short: as §1
[21] = tested on: Human immunodeficiency virus 1; experiment: Antiviral activity against 0.05 MOI Human immunodeficiency virus 1 NL4.3 infected in human CEM cells expressing green fluorescent protein assessed as p24 antigen production at 5.31 uM measured 7 days post infection by ELISA; type: functional; conditions: Human immunodeficiency virus 1, NL4.3, CCRF-CEM, 168 h; in short: as §1
[22] = tested on: Human immunodeficiency virus 1; experiment: Antiviral activity against 0.05 MOI Human immunodeficiency virus 1 NL4.3 infected in human CEM cells expressing green fluorescent protein assessed as p24 antigen production at 4.62 uM measured 7 days post infection by ELISA; type: functional; conditions: Human immunodeficiency virus 1, NL4.3, CCRF-CEM, 168 h; in short: as §1
[23] = biological target: Human immunodeficiency virus type 1 reverse transcriptase (Human immunodeficiency virus 1) (UniProt Q72547); experiment: Inhibition of Human immunodeficiency virus 1 NL4.3 reverse transcriptase activity at 200 ug/ml
In short: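 HIV-1 RT inhibition measured with a colorimetric reverse transcriptase assay kit, following the manufacturer's protocol; nevirapine served as the positive control.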

## COc1ccc2cc3[n+](cc2c1OC(=O)C12CC4CC(CC(C4)C1)C2)CCc1cc2c(cc1-3)OCO2
[1]
  inhibition at 1.03 µM: 64.2%

## Cc1cn([C@H]2C[C@H](N=[N+]=[N-])[C@@H](CO)O2)c(=O)[nH]c1=O [ZIDOVUDINE]
[2]
  inhibition at 5 µM: 89.8%
[3]
  EC50: 1050 nM

## COc1ccc2cc3[n+](cc2c1OC(=O)c1ccc(SC)cc1)CCc1cc2c(cc1-3)OCO2
[4]
  inhibition at 5.3 µM: 0%

## COc1ccc2cc3[n+](cc2c1OC(=O)c1ccco1)CCc1cc2c(cc1-3)OCO2
[5]
  inhibition at 18.03 µM: 22.6%

## COc1ccc2cc3[n+](cc2c1OC(=O)c1ccccc1)CCc1cc2c(cc1-3)OCO2
[6]
  inhibition at 4.69 µM: 37.2%

## COc1ccc2cc3[n+](cc2c1OC(=O)c1ccc2ccccc2c1)CCc1cc2c(cc1-3)OCO2
[7]
  inhibition at 2.1 µM: 58.8%

## COc1ccc2cc3[n+](cc2c1OC(=O)c1ccc(F)cc1C(F)(F)F)CCc1cc2c(cc1-3)OCO2
[8]
  inhibition at 4.88 µM: 0%

## COc1ccc2cc3[n+](cc2c1OC(=O)c1ccc(F)cc1F)CCc1cc2c(cc1-3)OCO2
[9]
  inhibition at 4.32 µM: 71.7%
[10]
  inhibition: 99%
[11]
  CC50 at 48 h: 57100 nM
[12]
  selectivity ratio: 60.1
[3]
  EC50: 950 nM

## COc1ccc2cc3[n+](cc2c1OC(=O)c1ccc(C(F)(F)F)cc1F)CCc1cc2c(cc1-3)OCO2
[13]
  inhibition at 9.77 µM: 23.4%

## COc1ccc2cc3[n+](cc2c1OC(=O)c1ccc(F)c(F)c1)CCc1cc2c(cc1-3)OCO2
[14]
  inhibition at 21.65 µM: 0%

## COc1ccc2cc3[n+](cc2c1OC(=O)c1cccc2ccccc12)CCc1cc2c(cc1-3)OCO2
[15]
  inhibition at 1.05 µM: 0%

## COc1ccc2cc3[n+](cc2c1O)CCc1cc2c(cc1-3)OCO2 [BERBERRUBINE CHLORIDE]
[10]
  inhibition: 99%
[16]
  inhibition at 15.52 µM: 77%
[11]
  CC50 at 48 h: 169000 nM
[12]
  selectivity ratio: 60.4
[3]
  EC50: 2800 nM

## COc1ccc(C(=O)Oc2c(OC)ccc3cc4[n+](cc23)CCc2cc3c(cc2-4)OCO3)cc1
[17]
  inhibition at 0.02 µM: 44.3%

## COc1ccc2cc3[n+](cc2c1OC(=O)c1ccc(F)c(C(F)(F)F)c1)CCc1cc2c(cc1-3)OCO2
[8]
  inhibition at 4.88 µM: 0%

## COc1ccc2cc3[n+](cc2c1OC)CCc1cc2c(cc1-3)OCO2 [BERBERINE CHLORIDE]
[10]
  inhibition: 94%
[11]
  CC50 at 48 h: 2090 nM
[18]
  inhibition at 0.29 µM: 66%
[12]
  selectivity ratio: 16.1
[3]
  EC50: 130 nM

## COc1ccc2cc3[n+](cc2c1OC(=O)c1c(F)cccc1C(F)(F)F)CCc1cc2c(cc1-3)OCO2
[19]
  inhibition at 1.95 µM: 0%

## COc1ccc2cc3[n+](cc2c1OC(=O)Cc1cccs1)CCc1cc2c(cc1-3)OCO2
[20]
  inhibition at 2.24 µM: 0%

## COc1ccc2cc3[n+](cc2c1OC(=O)c1ccc2c(c1)OCO2)CCc1cc2c(cc1-3)OCO2
[21]
  inhibition at 5.31 µM: 45.6%

## COc1ccc2cc3[n+](cc2c1OC(=O)c1cccs1)CCc1cc2c(cc1-3)OCO2
[22]
  inhibition at 4.62 µM: 73.1%
[10]
  inhibition: 99%
[11]
  CC50 at 48 h: 91900 nM
[12]
  selectivity ratio: 50.5
[3]
  EC50: 1820 nM

## COc1cc2c(cc1OC)[C@@H]1Cc3ccc(OC)c(OC)c3CN1CC2
[23]
  inhibition: 25%
